Tests used:
[1] = Upregulation of PARP cleavage in human U-937 cells by measuring signal 2 at 30 uM measured after 48 hrs by immunoblot analysis; type: functional
Outline: (§1)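 U937 lymphoma cells grown in RPMI with 2 mM L-glutamine, 1 % pen/strep and 10 % FCS; exposed to compound or DMSO solvent control for 48 h. Total cellular proteins harvested and immunoblotted with an antibody against phosphorylated CK2-substrate motifs and for PARP. Read-out is the densitometric ratio of cleaved to uncleaved PARP signal. Representative of two independent experiments.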

[2] = target: Eukaryotic translation initiation factor 2 subunit 2 (Homo sapiens) (UniProt P20042); assay: Inhibition of eIF2beta phosphorylation in human 786-O cells at 6 uM measured after 48 hrs by immunoblot analysis relative to control
[3] = target: Dual specificity protein kinase CLK4 (Homo sapiens) (UniProt Q9HAZ1); assay: Inhibition of human recombinant CLK4 at 2 uM by Eurofins kinase assay relative to control
[4] = target: Mitogen-activated protein kinase 1 (Homo sapiens) (UniProt P28482); assay: Inhibition of human MAPK1 at 2 uM by Eurofins kinase assay relative to control
[5] = target: Proto-oncogene tyrosine-protein kinase Src (Homo sapiens) (UniProt P12931); assay: Inhibition of human recombinant SRC at 2 uM by Eurofins kinase assay relative to control
Proto-oncogene tyrosine-protein kinase Src (Homo sapiens), sequence (P12931 2-536 limits assumed): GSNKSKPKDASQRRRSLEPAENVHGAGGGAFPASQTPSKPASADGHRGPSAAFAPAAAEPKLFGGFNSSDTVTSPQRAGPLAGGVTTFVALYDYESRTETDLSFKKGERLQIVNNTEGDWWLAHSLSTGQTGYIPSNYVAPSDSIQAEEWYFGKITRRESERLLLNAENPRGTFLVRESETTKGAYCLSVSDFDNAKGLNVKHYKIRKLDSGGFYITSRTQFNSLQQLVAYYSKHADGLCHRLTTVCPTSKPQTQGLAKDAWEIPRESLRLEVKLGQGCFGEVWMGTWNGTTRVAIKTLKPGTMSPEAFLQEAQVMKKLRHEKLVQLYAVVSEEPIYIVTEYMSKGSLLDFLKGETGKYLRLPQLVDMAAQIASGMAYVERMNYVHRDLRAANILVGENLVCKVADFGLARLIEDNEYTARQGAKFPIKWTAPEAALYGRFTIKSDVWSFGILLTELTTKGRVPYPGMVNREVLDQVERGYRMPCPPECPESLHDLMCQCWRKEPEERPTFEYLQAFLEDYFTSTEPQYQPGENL

[6] = target: Hepatocyte growth factor receptor (Homo sapiens) (UniProt P08581); assay: Inhibition of human MET at 2 uM by Eurofins kinase assay relative to control
[7] = target: CDC7/DBF4 (Cell division cycle 7-related protein kinase/Activator of S phase kinase) (Homo sapiens) (UniProt Q9UBU7+O00311); assay: Inhibition of human recombinant GST tagged CDC7/DBF4 expressed in Baculovirus expression system at 2 uM by Eurofins kinase assay relative to control
CDC7/DBF4 (Cell division cycle 7-related protein kinase/Activator of S phase kinase) (Homo sapiens), sequence (O00311 whole entry, looked up): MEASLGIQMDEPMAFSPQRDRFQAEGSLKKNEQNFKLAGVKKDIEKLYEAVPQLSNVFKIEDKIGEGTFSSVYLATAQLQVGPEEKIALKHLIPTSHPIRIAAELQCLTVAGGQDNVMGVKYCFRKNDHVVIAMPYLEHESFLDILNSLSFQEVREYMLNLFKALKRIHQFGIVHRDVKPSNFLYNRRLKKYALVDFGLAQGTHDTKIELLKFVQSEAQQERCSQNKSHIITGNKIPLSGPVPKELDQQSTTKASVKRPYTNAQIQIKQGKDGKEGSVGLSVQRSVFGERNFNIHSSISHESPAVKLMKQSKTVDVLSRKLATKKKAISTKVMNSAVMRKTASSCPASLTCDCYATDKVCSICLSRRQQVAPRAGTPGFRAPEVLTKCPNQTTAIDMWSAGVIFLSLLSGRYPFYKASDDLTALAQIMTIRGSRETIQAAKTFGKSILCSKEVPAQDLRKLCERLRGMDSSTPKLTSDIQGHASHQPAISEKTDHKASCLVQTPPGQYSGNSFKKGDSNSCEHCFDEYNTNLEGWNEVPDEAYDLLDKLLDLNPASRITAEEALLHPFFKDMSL
CDC7/DBF4 (Cell division cycle 7-related protein kinase/Activator of S phase kinase) (Homo sapiens), sequence (Q9UBU7 whole entry, looked up): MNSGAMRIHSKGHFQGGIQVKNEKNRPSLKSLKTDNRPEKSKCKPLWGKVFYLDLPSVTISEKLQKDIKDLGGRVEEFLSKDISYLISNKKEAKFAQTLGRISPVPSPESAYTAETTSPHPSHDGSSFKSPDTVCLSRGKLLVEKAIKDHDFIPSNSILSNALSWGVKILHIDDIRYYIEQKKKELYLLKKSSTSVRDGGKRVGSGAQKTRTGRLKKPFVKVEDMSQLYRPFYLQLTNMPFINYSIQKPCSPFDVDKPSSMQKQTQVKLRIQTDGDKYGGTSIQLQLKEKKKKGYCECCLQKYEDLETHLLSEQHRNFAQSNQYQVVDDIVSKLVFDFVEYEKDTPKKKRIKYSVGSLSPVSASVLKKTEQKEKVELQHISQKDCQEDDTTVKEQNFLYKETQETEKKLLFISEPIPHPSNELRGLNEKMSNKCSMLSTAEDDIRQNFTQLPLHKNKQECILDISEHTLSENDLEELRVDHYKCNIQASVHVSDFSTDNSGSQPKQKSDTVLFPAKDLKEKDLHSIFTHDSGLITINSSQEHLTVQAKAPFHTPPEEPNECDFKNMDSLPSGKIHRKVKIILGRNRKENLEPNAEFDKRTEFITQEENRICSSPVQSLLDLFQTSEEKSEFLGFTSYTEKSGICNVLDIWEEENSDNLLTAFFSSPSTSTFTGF

[8] = target: Mitogen-activated protein kinase 12 (Homo sapiens) (UniProt P53778); assay: Inhibition of human recombinant MAPK12 at 2 uM by Eurofins kinase assay relative to control
Mitogen-activated protein kinase 12 (Homo sapiens), sequence (P53778 whole entry): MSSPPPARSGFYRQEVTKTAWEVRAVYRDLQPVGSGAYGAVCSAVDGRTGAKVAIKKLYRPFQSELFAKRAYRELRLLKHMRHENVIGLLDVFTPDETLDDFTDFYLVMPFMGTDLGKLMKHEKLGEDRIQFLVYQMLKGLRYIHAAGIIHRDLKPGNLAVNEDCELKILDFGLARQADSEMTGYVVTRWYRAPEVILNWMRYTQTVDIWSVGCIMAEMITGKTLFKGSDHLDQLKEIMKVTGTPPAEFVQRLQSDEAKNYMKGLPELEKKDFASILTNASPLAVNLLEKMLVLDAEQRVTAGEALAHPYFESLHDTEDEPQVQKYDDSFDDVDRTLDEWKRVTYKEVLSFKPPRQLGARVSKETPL

[9] = target: Mitogen-activated protein kinase 8 (Homo sapiens) (UniProt P45983); assay: Inhibition of human recombinant MAPK8 at 2 uM by Eurofins kinase assay relative to control
Mitogen-activated protein kinase 8 (Homo sapiens), sequence (P45983 whole entry): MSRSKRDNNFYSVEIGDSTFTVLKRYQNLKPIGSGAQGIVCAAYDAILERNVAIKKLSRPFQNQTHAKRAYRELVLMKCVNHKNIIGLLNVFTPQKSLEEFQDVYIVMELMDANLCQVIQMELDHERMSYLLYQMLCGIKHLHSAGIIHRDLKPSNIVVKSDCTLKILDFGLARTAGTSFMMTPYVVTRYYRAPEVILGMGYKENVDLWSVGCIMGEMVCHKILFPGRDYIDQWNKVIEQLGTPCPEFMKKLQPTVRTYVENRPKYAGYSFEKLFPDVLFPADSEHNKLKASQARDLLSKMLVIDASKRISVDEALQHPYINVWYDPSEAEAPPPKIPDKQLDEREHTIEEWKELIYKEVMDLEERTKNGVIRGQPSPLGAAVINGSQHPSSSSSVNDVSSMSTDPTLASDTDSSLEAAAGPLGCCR

U-937 = assay: Antiproliferative activity against human U-937 cells assessed as inhibition of cell growth measured after 3 to 4 days by MTT assay; type: functional; conditions: time 3-4 day
Outline: (§2)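 786-O or U937 cells grown in RPMI with 2 mM L-glutamine, 1% pen/strep and 10% FCS. Cells were seeded at 5000 per well and left overnight, then switched to 1% FCS medium containing compound or DMSO (max. 0.2% final). Growth ran 3–4 days at 37 °C in 5% CO₂ without medium change, followed by MTT read-out. GI50 is the mean ± SD of at least two independent experiments.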

[10] = target: Dual specificity tyrosine-phosphorylation-regulated kinase 1A (Homo sapiens) (UniProt Q13627); assay: Inhibition of human DYRK1A at 2 uM by Eurofins kinase assay relative to control
[11] = target: Aurora kinase B (Homo sapiens) (UniProt Q96GD4); assay: Inhibition of human recombinant AURKB at 2 uM by Eurofins kinase assay relative to control
[12] = Upregulation of PARP cleavage in human U-937 cells by measuring signal 1 at 30 uM measured after 48 hrs by immunoblot analysis; type: functional
Outline: (§3)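 U937 cells exposed to compound or DMSO for 48 h, then lysed in Laemmli buffer. Lysates were run on 8–16% gradient SDS-PAGE, semi-dry blotted to PVDF and probed for PARP. Detection used IR-fluorescent secondary antibodies. The cleaved/uncleaved PARP signal ratio was obtained by densitometry. Results are representative of two independent experiments.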

[13] = target: Signal transducer and activator of transcription 3 (Homo sapiens) (UniProt P40763); assay: Inhibition of STAT3 phosphorylation in human 786-O cells at 10 uM measured after 48 hrs by immunoblot analysis relative to control
Signal transducer and activator of transcription 3 (Homo sapiens), sequence (P40763 whole entry): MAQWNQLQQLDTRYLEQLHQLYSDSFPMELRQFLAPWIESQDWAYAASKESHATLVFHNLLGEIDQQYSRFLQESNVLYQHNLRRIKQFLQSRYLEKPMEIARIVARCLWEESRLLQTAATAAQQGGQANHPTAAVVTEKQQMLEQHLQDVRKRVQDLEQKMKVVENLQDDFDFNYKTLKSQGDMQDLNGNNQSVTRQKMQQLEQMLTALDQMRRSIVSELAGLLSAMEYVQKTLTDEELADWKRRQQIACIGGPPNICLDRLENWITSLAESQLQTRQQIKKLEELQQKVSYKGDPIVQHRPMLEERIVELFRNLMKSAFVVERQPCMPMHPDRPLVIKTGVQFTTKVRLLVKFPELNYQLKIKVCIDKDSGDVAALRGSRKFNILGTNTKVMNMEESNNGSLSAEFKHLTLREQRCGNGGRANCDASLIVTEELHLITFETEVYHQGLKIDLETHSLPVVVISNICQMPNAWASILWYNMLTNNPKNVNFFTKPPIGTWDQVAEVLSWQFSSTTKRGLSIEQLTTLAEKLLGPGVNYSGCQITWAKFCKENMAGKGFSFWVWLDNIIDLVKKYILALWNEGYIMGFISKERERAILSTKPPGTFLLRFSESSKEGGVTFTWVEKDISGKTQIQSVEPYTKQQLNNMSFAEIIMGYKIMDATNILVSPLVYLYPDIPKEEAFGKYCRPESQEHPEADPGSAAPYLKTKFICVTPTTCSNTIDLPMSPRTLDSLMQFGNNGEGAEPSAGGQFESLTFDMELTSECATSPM

[14] = target: T1, Hsp90 co-chaperone Cdc37 (Homo sapiens) (UniProt Q16543); assay: Inhibition of CDC37 phosphorylation in human 786-O cells at 6 uM measured after 48 hrs by immunoblot analysis relative to control
T1 sequence (whole entry): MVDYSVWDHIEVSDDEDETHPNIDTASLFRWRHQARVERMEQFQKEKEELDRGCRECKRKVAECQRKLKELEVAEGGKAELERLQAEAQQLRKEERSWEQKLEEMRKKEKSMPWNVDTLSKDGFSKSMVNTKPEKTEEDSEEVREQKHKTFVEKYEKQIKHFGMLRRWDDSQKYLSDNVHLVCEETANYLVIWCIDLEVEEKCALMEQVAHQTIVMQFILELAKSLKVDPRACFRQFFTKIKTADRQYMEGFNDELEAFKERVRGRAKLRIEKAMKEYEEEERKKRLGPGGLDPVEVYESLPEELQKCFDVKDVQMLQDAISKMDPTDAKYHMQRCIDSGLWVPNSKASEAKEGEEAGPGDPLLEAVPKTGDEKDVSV

[15] = Upregulation of PARP cleavage in human U-937 cells by measuring signal 2 at 5 uM measured after 48 hrs by immunoblot analysis; type: functional; outline: as §1
[16] = Upregulation of PARP cleavage in human U-937 cells by measuring signal 1 at 15 uM measured after 48 hrs by immunoblot analysis; type: functional; outline: as §3
[17] = target: cAMP-dependent protein kinase catalytic subunit alpha (Homo sapiens) (UniProt P17612); assay: Inhibition of human recombinant PRKACA at 2 uM by Eurofins kinase assay relative to control
[18] = target: Serine/threonine-protein kinase haspin (Homo sapiens) (UniProt Q8TF76); assay: Inhibition of human recombinant GSG2 at 2 uM by Eurofins kinase assay relative to control
Serine/threonine-protein kinase haspin (Homo sapiens), sequence (Q8TF76 whole entry): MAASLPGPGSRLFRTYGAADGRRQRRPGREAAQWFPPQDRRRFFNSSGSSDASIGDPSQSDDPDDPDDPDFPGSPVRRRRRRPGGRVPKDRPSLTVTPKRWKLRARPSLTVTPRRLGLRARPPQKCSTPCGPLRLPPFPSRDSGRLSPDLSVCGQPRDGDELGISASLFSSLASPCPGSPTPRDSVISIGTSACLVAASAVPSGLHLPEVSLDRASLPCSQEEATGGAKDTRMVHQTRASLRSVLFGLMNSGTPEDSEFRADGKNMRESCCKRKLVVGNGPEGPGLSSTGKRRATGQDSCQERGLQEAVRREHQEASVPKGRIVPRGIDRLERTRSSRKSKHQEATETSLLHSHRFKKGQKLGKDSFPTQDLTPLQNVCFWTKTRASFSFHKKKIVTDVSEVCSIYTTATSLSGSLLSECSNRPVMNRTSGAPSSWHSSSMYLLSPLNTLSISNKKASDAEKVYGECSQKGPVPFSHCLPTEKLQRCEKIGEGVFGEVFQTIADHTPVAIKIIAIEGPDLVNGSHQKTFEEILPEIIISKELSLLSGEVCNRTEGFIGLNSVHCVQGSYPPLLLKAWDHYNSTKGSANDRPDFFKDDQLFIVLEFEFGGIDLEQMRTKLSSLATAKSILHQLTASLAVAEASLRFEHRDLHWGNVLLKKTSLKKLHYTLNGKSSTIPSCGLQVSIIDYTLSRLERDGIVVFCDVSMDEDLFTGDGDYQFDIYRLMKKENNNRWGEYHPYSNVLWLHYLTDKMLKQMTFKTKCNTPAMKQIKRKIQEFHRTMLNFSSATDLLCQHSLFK

786-0 [19] = assay: Antiproliferative activity against human 786-0 cells assessed as inhibition of cell growth at 30 uM measured after 3 to 4 days by MTT assay relative to control; type: functional; conditions: time 3-4 day
Outline: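 786-O cells (RPMI, 10% FCS) seeded at 5000 per well and left overnight. Compound was added at a single 30 µM concentration in 1% FCS medium (DMSO max. 0.2%). Cells grew 3–4 days at 37 °C, 5% CO₂, with no medium change, and were read by MTT. Percent inhibition is the mean of duplicates that differed by ≤10%.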

786-0 [20] = assay: Antiproliferative activity against human 786-0 cells assessed as inhibition of cell growth measured after 3 to 4 days by MTT assay; type: functional; conditions: time 3-4 day; outline: as §2
[21] = target: T1, Hsp90 co-chaperone Cdc37 (Homo sapiens); assay: Inhibition of CDC37 phosphorylation in human 786-O cells at 10 uM measured after 48 hrs by immunoblot analysis relative to control
[22] = target: Dual specificity tyrosine-phosphorylation-regulated kinase 2 (Homo sapiens) (UniProt Q92630); assay: Inhibition of human DYRK2 at 2 uM by Eurofins kinase assay relative to control
[23] = target: Serine/threonine-protein kinase TBK1 (Homo sapiens) (UniProt Q9UHD2); assay: Inhibition of human TBK1 at 2 uM by Eurofins kinase assay relative to control
Serine/threonine-protein kinase TBK1 (Homo sapiens), sequence (Q9UHD2 whole entry): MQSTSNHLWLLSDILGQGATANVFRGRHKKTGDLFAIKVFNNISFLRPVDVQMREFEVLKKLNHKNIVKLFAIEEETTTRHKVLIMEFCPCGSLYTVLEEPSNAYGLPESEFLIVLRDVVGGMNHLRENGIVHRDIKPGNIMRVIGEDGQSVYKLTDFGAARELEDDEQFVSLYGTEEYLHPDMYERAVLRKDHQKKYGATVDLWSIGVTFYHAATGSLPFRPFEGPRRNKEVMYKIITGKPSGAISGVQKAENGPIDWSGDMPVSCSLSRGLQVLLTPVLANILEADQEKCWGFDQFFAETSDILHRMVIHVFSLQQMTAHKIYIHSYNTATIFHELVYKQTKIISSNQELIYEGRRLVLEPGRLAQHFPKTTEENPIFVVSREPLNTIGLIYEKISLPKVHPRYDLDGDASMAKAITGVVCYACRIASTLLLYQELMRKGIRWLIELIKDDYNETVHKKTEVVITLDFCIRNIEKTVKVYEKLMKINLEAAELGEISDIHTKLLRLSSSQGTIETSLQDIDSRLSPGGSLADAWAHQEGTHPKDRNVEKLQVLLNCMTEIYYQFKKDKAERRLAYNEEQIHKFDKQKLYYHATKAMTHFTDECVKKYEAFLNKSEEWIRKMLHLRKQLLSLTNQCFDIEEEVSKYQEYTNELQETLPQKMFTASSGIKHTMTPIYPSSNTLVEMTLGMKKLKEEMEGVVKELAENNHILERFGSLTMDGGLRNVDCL

`Clc1ccc(N2CCN(c3ncnc4sc5c(c34)CCNC5)CC2)cc1.O=C(O)C(F)(F)F` showed an Activity [1] of 95%, an inhibition [2] of 0% and an inhibition [3] of 11%. It also gave an inhibition [4] of 2%, an inhibition [5] of 6% and an inhibition [6] of 2%. The inhibition [7] was 0%, the inhibition [8] was 5% and the inhibition [9] was 18%. It also gave a GI50 (U-937) of 7.5 µM, an inhibition [10] of 4% and an inhibition [11] of 4%. The Activity [12] was 98%, the inhibition [13] was 97% and the inhibition [14] was 0%. For the same compound, the Activity [15] was 17%, the Activity [16] was 96% and the inhibition [17] was 6%. The inhibition [18] was 5%, the inhibition at 30 µM (786-0 [19]) was 102% and the GI50 (786-0 [20]) was 7.3 µM. The inhibition [21] was 12%, the inhibition [22] was 9% and the inhibition [23] was 4%.

From ChEMBL document CHEMBL6096655, “Discovery of a novel, selective CK2 inhibitor class with an unusual basic scaffold” (Eur J Med Chem, 2025)
